Laboratory results reported in PMC10013581 (Drug Design, Development and Therapy, 2023).
Values joined by “and” are separate entries in the source; they are usually repeats but may differ in a detail not shown here. Identical values can stand only once. Like-named read-outs stand apart in the source and are kept apart here.

How the values were obtained:
[1] = cited from earlier work
[2] = Safety evaluation; format: in vivo, human; settings: single oral 300 mg
Method in brief: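 Each of the three dosing periods had 8 days of post-dose follow-up. Monitoring covered physical examination, vital signs, 12-lead ECG, haematology, urinalysis, biochemistry, coagulation and adverse events. Vital signs and ECG were taken within 1 h pre-dose, at 3 h ±30 min post-dose, and daily at other visits. Adverse events were graded by NCI CTCAE v5.0. All 18 dosed subjects formed the safety set.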

[3] = system: c-Met-dependent non-small cell lung cancer (NSCLC) and other tumor models; settings: SCC244 at 10 mg/kg; cited from earlier work
[4] = no reference given, cited from earlier work
[5] = format: in vivo, human
Method in brief: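 Three-period crossover in 18 healthy males aged 18–45 y with a 14-day washout. Dosing was fasted, or within 30 min of starting a high-fat/high-calorie or low-fat meal, with 240 mL water and no food for ≥4 h. EDTA plasma was sampled 0–168 h and assayed by LC-MS/MS (MRM, d6 internal standard). NCA gave parameters; log-transformed values were fitted by mixed-effects model for geometric mean ratios with 90% CI.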

[6] = single oral 300 mg, fasting, n=18
[7] = single oral 300 mg, high-fat meal, n=17
[8] = single oral 300 mg, low-fat meal, n=18
[9] = single oral 300 mg, n=17, bioavailability analysis set

CS(=O)(=O)CCNCc1ccc(-c2ccc3ncnc(Nc4ccc(OCc5cccc(F)c5)c(Cl)c4)c3c2)o1 [Lapatinib]
Bioavailability increase with a high-fat meal [1]: 161% | Bioavailability increase with a low-fat meal [1]: 80%

Cn1cc(-c2cnc3cnn(S(=O)(=O)c4cnc5ccc(-c6cnn(C)c6)cn45)c3c2)cn1 [SCC244]
Other tolerability assessments (laboratory parameters, vital signs, physical examination, 12-lead ECGs) ([2]; all meal conditions): No clinically significant abnormalities | SAEs or AEs leading to permanent discontinuation ([2]; all meal conditions): No SAEs or AEs leading to permanent discontinuation were reported | Incidence of AEs (subjects with any AE) ([2]; fasted, 12/18 subjects): 66.7% | Incidence of AE blood fibrinogen decreased ([2]; fasting, n=18): 16.7% (3) | Incidence of AE dizziness ([2]; fasting, n=18): 16.7% (3) | Incidence of AE head discomfort ([2]; fasting, n=18): 5.6% (1) | Incidence of AE headache ([2]; fasting, n=18): 27.8% (5) | Incidence of AE protein urine presence ([2]; fasting, n=18): 16.7% (3) | Incidence of AEs (subjects with any AE) ([2]; high-fat meal, 12/17 subjects): 70.6% | Incidence of AE blood fibrinogen decreased ([2]; high-fat meal, n=17): 23.5% (4) | Incidence of AE dizziness ([2]; high-fat meal, n=17): 0% (0) | Incidence of AE head discomfort ([2]; high-fat meal, n=17): 11.8% (2) | Incidence of AE headache ([2]; high-fat meal, n=17): 47.1% (8) | Incidence of AE protein urine presence ([2]; high-fat meal, n=17): 0% (0) | Subjects with a CTCAE grade 2 AE (headache); all other AEs grade 1 ([2]; low-fat meal): 1 subject | Incidence of AEs (subjects with any AE) ([2]; low-fat meal, 15/18 subjects): 83.3% | Incidence of AE blood fibrinogen decreased ([2]; low-fat meal, n=18): 27.8% (5) | Incidence of AE dizziness ([2]; low-fat meal, n=18): 11.1% (2) | Incidence of AE head discomfort ([2]; low-fat meal, n=18): 11.1% (2) | Incidence of AE headache ([2]; low-fat meal, n=18): 44.4% (8) | Incidence of AE protein urine presence ([2]; low-fat meal, n=18): 5.6% (1) | Efficacy compared with capmatinib and crizotinib [3]: comparable with that of capmatinib at 15 mg/kg and crizotinib at 50 mg/kg | Solubility in water [4]: practically insoluble in water | Biopharmaceutics Classification System (BCS) class ([4]; poor aqueous solubility but sufficient permeability): Class II | Solubility versus pH ([4]; weak base drug): declines greatly when the pH is higher than 1.2 | Tmax ([5]; male, human, plasma, po, 300 mg): 4 h | AUC(0-inf) ([5]; male, human, plasma, po, 300 mg, AUC0-inf (geometric mean), single oral 300 mg, fasting, n=17, bioavailability analysis set): 25.3 µg·h/mL | AUC(0-inf) ([5]; male, human, plasma, po, 300 mg, AUC0-inf (geometric mean), single oral 300 mg, high-fat meal, n=17, bioavailability analysis set): 59.7 µg·h/mL | AUC(0-inf) ([5]; male, human, plasma, po, 300 mg, AUC0-inf (geometric mean), single oral 300 mg, low-fat meal, n=17, bioavailability analysis set): 55.3 µg·h/mL | AUC(0-inf) ([5]; male, human, plasma, po, 300 mg, AUC0-inf, mean (SD), single oral 300 mg, fasting, n=18): 27.7 µg·h/mL | AUC(0-inf) ([5]; male, human, plasma, po, 300 mg, AUC0-inf, mean (SD), single oral 300 mg, high-fat meal, n=17): 65.1 µg·h/mL | AUC(0-inf) ([5]; male, human, plasma, po, 300 mg, AUC0-inf, mean (SD), single oral 300 mg, low-fat meal, n=18): 60.5 µg·h/mL | AUC(0-t) ([5]; male, human, plasma, po, 300 mg, AUC0-t (geometric mean), single oral 300 mg, fasting, n=17, bioavailability analysis set): 24.8 µg·h/mL | AUC(0-t) ([5]; male, human, plasma, po, 300 mg, AUC0-t (geometric mean), single oral 300 mg, high-fat meal, n=17, bioavailability analysis set): 58.9 µg·h/mL | AUC(0-t) ([5]; male, human, plasma, po, 300 mg, AUC0-t (geometric mean), single oral 300 mg, low-fat meal, n=17, bioavailability analysis set): 54.3 µg·h/mL | AUC(0-t) ([5]; male, human, plasma, po, 300 mg, AUC0-t, mean (SD), single oral 300 mg, fasting, n=18): 27.2 µg·h/mL | AUC(0-t) ([5]; male, human, plasma, po, 300 mg, AUC0-t, mean (SD), single oral 300 mg, high-fat meal, n=17): 64.1 µg·h/mL | AUC(0-t) ([5]; male, human, plasma, po, 300 mg, AUC0-t, mean (SD), single oral 300 mg, low-fat meal, n=18): 59.6 µg·h/mL | Cmax ([5]; male, human, plasma, po, 300 mg, Cmax (geometric mean), single oral 300 mg, fasting, n=17, bioavailability analysis set): 0.824 µg/mL | Cmax ([5]; male, human, plasma, po, 300 mg, Cmax (geometric mean), single oral 300 mg, high-fat meal, n=17, bioavailability analysis set): 1.61 µg/mL | Cmax ([5]; male, human, plasma, po, 300 mg, Cmax (geometric mean), single oral 300 mg, low-fat meal, n=17, bioavailability analysis set): 1.6 µg/mL | Cmax ([5]; male, human, plasma, po, 300 mg, Cmax, mean (SD), single oral 300 mg, fasting, n=18): 0.869 µg/mL | Cmax ([5]; male, human, plasma, po, 300 mg, Cmax, mean (SD), single oral 300 mg, high-fat meal, n=17): 1.73 µg/mL | Cmax ([5]; male, human, plasma, po, 300 mg, Cmax, mean (SD), single oral 300 mg, low-fat meal, n=18): 1.75 µg/mL | half-life ([5]; male, human, plasma, po, 300 mg, Mean t1/2 under different meal conditions, single oral 300 mg, low-fat meal, high-fat meal and fasted groups): 24.7 to 26.1 h | half-life ([5]; male, human, plasma, po, 300 mg, t1/2, mean (SD), single oral 300 mg, fasting, n=18): 26.1 h | half-life ([5]; male, human, plasma, po, 300 mg, t1/2, mean (SD), single oral 300 mg, high-fat meal, n=17): 24.7 h | half-life ([5]; male, human, plasma, po, 300 mg, t1/2, mean (SD), single oral 300 mg, low-fat meal, n=18): 25.6 h | %CV (AUC0-inf), inter-subject variability [5, 6]: 44.0% | %CV (AUC0-t), inter-subject variability [5, 6]: 44.2% | %CV (Cmax), inter-subject variability [5, 6]: 34.3% | CL/F, mean (SD) [5, 6]: 12.8 (5.5) L/h | %CV (AUC0-inf), inter-subject variability [5, 7]: 35.3% | %CV (AUC0-t), inter-subject variability [5, 7]: 34.8% | %CV (Cmax), inter-subject variability [5, 7]: 30.5% | CL/F, mean (SD) [5, 7]: 5.7 L/h and 5.7 (4.2) L/h | Tmax, median (range) [5, 7]: 4.0 (2.0–12.0) h | %CV (AUC0-inf), inter-subject variability [5, 8]: 31.6% | %CV (AUC0-t), inter-subject variability [5, 8]: 31.5% | %CV (Cmax), inter-subject variability [5, 8]: 30.2% | CL/F, mean (SD) [5, 8]: 6.3 L/h and 6.3 (5.8) L/h | Tmax, median (range) [5, 8]: 4.0 (2.0–8.0) h | AUC0-inf geometric mean ratio (90% CI) of high-fat meal vs fasting [5, 9]: 235.9% (207.5–268.3%) | AUC0-inf geometric mean ratio (90% CI) of low-fat meal vs fasting [5, 9]: 218.3% (192.0–248.3%) | AUC0-t geometric mean ratio (90% CI) of high-fat meal vs fasting [5, 9]: 237.4% (208.7–270.0%) | AUC0-t geometric mean ratio (90% CI) of low-fat meal vs fasting [5, 9]: 219.2% (192.7–249.3%) | Cmax geometric mean ratio (90% CI) of high-fat meal vs fasting [5, 9]: 194.8% (174.3–217.7%) | Cmax geometric mean ratio (90% CI) of low-fat meal vs fasting [5, 9]: 194.6% (174.1–217.5%)

C[C@@H](Oc1cc(-c2cnn(C3CCNCC3)c2)cnc1N)c1c(Cl)ccc(F)c1Cl [crizotinib]
Effect of food on bioavailability [1]: unaffected by food

CNC(=O)c1cc(Oc2ccc(NC(=O)Nc3ccc(Cl)c(C(F)(F)F)c3)c(F)c2)ccn1 [regorafenib]
Bioavailability increase with a high-fat meal [1]: 48% | Bioavailability increase with a low-fat meal [1]: 36%

COc1cc2c(Nc3ccc(Br)cc3F)ncnc2cc1OCC1CCN(C)CC1 [vandetanib]
Effect of food on bioavailability [1]: unaffected by food

CCCS(=O)(=O)Nc1ccc(F)c(C(=O)c2c[nH]c3ncc(-c4ccc(Cl)cc4)cc23)c1F [vemurafenib]
Effect of high-fat meal (increase) ([1]; 960mg single dose): 3.7 fold
